Data taken from ChEMBL document CHEMBL5143677, “Small molecule NSAID derivatives for impairing powerhouse in cancer cells” (Bioorg Med Chem, 2022).
Active and inactive are the calls of the source. No cut-off for these calls is given here.

How the values were obtained:
MCF7 [1] = assay: Induction of apoptosis in human MCF7 cells assessed as increase in red fluorescence at IC50 measured after 24 hrs by propidium iodide staining based confocal laser scanning microscopy; assay type: functional, cell-based
How it was run: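 Following 24 h treatment, MCF7 cells incubated with propidium iodide, which binds DNA of apoptotic and necrotic cells; red fluorescence read by confocal microscopy against non-treated cells.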

MCF7 [2] = assay: Induction of ROS generation in human MCF7 cells assessed as increase in red fluorescence at IC50 measured after 24 hrs by MitoSox dye based confocal microscopy; assay type: functional, cell-based
How it was run: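 MCF7 cells exposed 24 h, then stained with MitoSox, which gives red fluorescence with sub-cellular superoxide; signal compared with non-treated control cells by confocal microscopy.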

MCF7 [3] = assay: Induction of ROS generation in human MCF7 cells assessed as increase in green fluorescence measured after 24 hrs by H2DCFDA dye based confocal microscopy relative to control; assay type: functional
How it was run: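 After 24 h treatment, MCF7 cells stained with H2DCFDA, which reacts with sub-cellular ROS to give green fluorescent DCF; imaged by confocal microscopy; green signal expressed as fold over non-treated control cells.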

MCF7 [4] = assay: Induction of apoptosis in human MCF7 cells assessed as reduction in Bcl-2 expression measured after 24 hrs by Western blot analysis; assay type: functional, cell-based
How it was run: (§1)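 MCF7 cells treated 24 h; whole-cell proteins separated by gel electrophoresis and Bcl-2 and caspase-3 detected by Western blot, compared with control cells.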

MCF7 [5] = assay: Induction of mitochondrial outer membrane damage in human MCF7 cells assessed as increase in mitochondrial depolarization by measuring increase in green fluorescence measured after 24 hrs by JC1 dye based confocal microscopy; assay type: cell-based
How it was run: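 MCF7 cells treated 24 h, then incubated with JC1 (green monomer emission 525 nm, red aggregate 590 nm); confocal imaging, depolarization expressed as J-monomer:J-aggregate ratio versus non-treated control.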

MCF7 [6] = assay: Cytotoxicity against human MCF7 cells assessed as reduction in cell viability measured after 24 hrs by MTT assay; assay type: functional, cell-based; conditions: MCF7, 24 h
MCF7 [7] = assay: Induction of apoptosis in human MCF7 cells assessed as reduction in caspase-3 expression measured after 24 hrs by Western blot analysis; assay type: functional, cell-based; how it was run: as §1
MCF7 [8] = assay: Induction of mitochondrial outer membrane damage in human MCF7 cells assessed as morphological changes by measuring appearance of fragmented punctate structure at IC50 measured after 24 hrs by mitotracker red based confocal microscopy; assay type: cell-based
[9] = Cytotoxicity against human RPE-1 cells assessed as reduction in cell viability measured after 24 hrs by MTT assay; assay type: toxicity, cell-based; conditions: RPE-1 cells (TERT-RPE1)
MCF7 [10] = assay: Induction of mitochondrial outer membrane damage in human MCF7 cells assessed as increase in mitochondrial depolarization by measuring reduction in red fluorescence measured after 24 hrs by TMRM dye based confocal microscopy; assay type: cell-based
How it was run: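 Mitochondrial damage probe: after 24 h exposure MCF7 cells loaded with TMRM, which stains undamaged mitochondria and is effluxed after damage; red fluorescence read by confocal microscopy against non-treated cells.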

MCF7 [11] = assay: Induction of mitochondrial outer membrane damage in human MCF7 cells assessed as morphological changes by measuring elongated mitochondria at IC50 measured after 24 hrs by mitotracker red based confocal microscopy; assay type: cell-based
MCF7 [12] = assay: Induction of mitochondrial outer membrane damage in human MCF7 cells assessed as morphological changes by measuring appearance of threadlike structure at IC50 measured after 24 hrs by mitotracker red based confocal microscopy; assay type: cell-based

| SMILES | Activity (MCF7 [1]) | Activity (MCF7 [2]) | fold change (FC) (MCF7 [3]) | Activity (MCF7 [4]) | Activity (MCF7 [5]) | IC50 (MCF7 [6]) [µM] | Activity (MCF7 [7]) | Activity (MCF7 [8]) | IC50 at 24 h [9] [µM] | Activity (MCF7 [10]) | Activity (MCF7 [11]) | Activity (MCF7 [12]) |
| --- | --- | --- | --- | --- | --- | --- | --- | --- | --- | --- | --- | --- |
| CC(C)Cc1ccc(C(C)C(=O)OCCCCC[P+](c2ccccc2)(c2ccccc2)c2ccccc2)cc1 (stereo not drawn) | Active | Active | 3.2 | Active | Active | 10.3 | Active | Active | > 40 | Active | – | – |
| COc1ccc([P+](CCCCCOC(=O)Cc2c(C)n(C(=O)c3ccc(Cl)cc3)c3ccc(OC)cc23)(c2ccc(OC)cc2)c2ccc(OC)cc2)cc1 | – | – | – | – | – | 4.5 | – | – | 35.2 | – | – | – |
| CC(C)Cc1ccc(C(C)C(=O)O)cc1 (stereo not drawn) [IBUPROFEN] | – | – | 1.3 | – | Active | > 50 | – | – | > 40 | Active | Active | Active |
| COc1ccc2c(c1)c(CC(=O)OCCCCC[P+](c1ccc(F)cc1)(c1ccc(F)cc1)c1ccc(F)cc1)c(C)n2C(=O)c1ccc(Cl)cc1 | – | – | – | – | – | 25.7 | – | – | 11.2 | – | – | – |
| COc1ccc2c(c1)c(CC(=O)OCCCCC[P+](c1ccc(C)cc1)(c1ccc(C)cc1)c1ccc(C)cc1)c(C)n2C(=O)c1ccc(Cl)cc1 | – | – | – | – | – | 5.8 | – | – | 10.2 | – | – | – |
| COc1ccc([P+](CCCCCOC(=O)C(C)c2ccc(CC(C)C)cc2)(c2ccc(OC)cc2)c2ccc(OC)cc2)cc1 (stereo not drawn) | – | – | – | – | – | 32 | – | – | > 40 | – | – | – |
| CC(C)Cc1ccc(C(C)C(=O)OCCCCC[P+](c2ccc(F)cc2)(c2ccc(F)cc2)c2ccc(F)cc2)cc1 (stereo not drawn) | – | – | – | – | – | > 50 | – | – | 35 | – | – | – |
| COc1ccc2c(c1)c(CC(=O)O)c(C)n2C(=O)c1ccc(Cl)cc1 [INDOMETHACIN] | – | – | 2.4 | Active | Active | > 50 | Active | – | > 40 | Active | Active | Active |
| COc1ccc2c(c1)c(CC(=O)OCCCCC[P+](c1ccccc1)(c1ccccc1)c1ccccc1)c(C)n2C(=O)c1ccc(Cl)cc1 | Active | Active | 2.4 | Active | Active | 1 | Active | Active | 22 | Active | – | – |
| Cc1ccc([P+](CCCCCOC(=O)C(C)c2ccc(CC(C)C)cc2)(c2ccc(C)cc2)c2ccc(C)cc2)cc1 (stereo not drawn) | – | – | – | – | – | 25.6 | – | – | > 40 | – | – | – |
